Data from ChEMBL document CHEMBL3272259, “Nitroimidazoles with antibacterial activity against Neisseria gonorrhoeae” (1977).
Values after ≈ are worked out from the molar mass of the structure shown. Active and inactive are the calls of the source. The rule behind the calls is not given here.

Tests used:
Trichomonas vaginalis = assay: Antibacterial activity against Trichomonas vaginalis ATCC 30001 after 48 hrs by ten-fold serial dilution method; assay type: functional; settings: ATCC 30001, 48 h
Method in brief: (§1)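 Trichomonads were cultured in Diamond medium with 5% serum and incubated 48 h at 37 °C. Cultures were examined microscopically for motile cells, and the MIC (µg/mL) is the lowest concentration giving no motile organisms.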

Pentatrichomonas hominis = assay: Antibacterial activity against Pentatrichomonas hominis ATCC 30000 after 48 hrs by ten-fold serial dilution method; assay type: functional; settings: ATCC 30000, 48 h; method in brief: as §1
Candida albicans = assay: Antifungal activity against Candida albicans; assay type: functional, organism-based
Tritrichomonas foetus = assay: Antibacterial activity against Tritrichomonas foetus 1002-96-27 after 48 hrs by ten-fold serial dilution method; assay type: functional; settings: 1002-96-27, 48 h; method in brief: as §1
Bacteroides fragilis = assay: Antibacterial activity against Bacteroides fragilis ATCC 23745 after 24 hrs by ten-fold serial dilution method; assay type: functional; settings: ATCC 23745, 24 h
Method in brief: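 Grown in Fluid Thioglycollate Broth and incubated 24 h at 37 °C. Growth was read by eye, and the MIC (µg/mL) is the lowest concentration that prevented visible growth.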

Neisseria gonorrhoeae = assay: Antibacterial activity against Neisseria gonorrhoeae ATCC 19424 after 48 hrs by ten-fold serial dilution method; assay type: functional; settings: ATCC 19424, 48 h
Method in brief: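 Tested on chocolate agar made from GC agar base with hemoglobin and Supplement C, incubated 48 h at 37 °C. Plates were checked visually, and the MIC (µg/mL) is the lowest concentration with no visible growth.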

Clostridium perfringens = assay: Antibacterial activity against Clostridium perfringens ATCC 13124 after 24 hrs by ten-fold serial dilution method; assay type: functional; settings: ATCC 13124, 24 h
Method in brief: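 Grown in Fluid Thioglycollate Broth and incubated 24 h at 37 °C. Growth was checked by eye after incubation. MIC was taken as the lowest concentration, in μg/mL, that prevented visible growth.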

| Structure (SMILES) | MIC (Trichomonas vaginalis) [µg/mL] | MIC (Pentatrichomonas hominis) [µg/mL] | Activity (Candida albicans) | MIC (Tritrichomonas foetus) [µg/mL] | MIC (Bacteroides fragilis) [µg/mL] | MIC (Neisseria gonorrhoeae) [µg/mL] | MIC (Clostridium perfringens) [µg/mL] |
| --- | --- | --- | --- | --- | --- | --- | --- |
| Cn1c([N+](=O)[O-])cnc1[S+]([O-])CCOc1ccc(C#N)cc1 (stereo unspecified) | 10 (≈ 31.2 µM) | 100 (≈ 312 µM) | inactive | 100 (≈ 312 µM) | 100 (≈ 312 µM) | 100 (≈ 312 µM) | > 100 |
| Cn1c([N+](=O)[O-])cnc1SCCCCC(=O)O | 1 (≈ 3.86 µM) | 1 (≈ 3.86 µM) | inactive | 1 (≈ 3.86 µM) | 1 (≈ 3.86 µM) | 1 (≈ 3.86 µM) | – |
| Cn1c([N+](=O)[O-])cnc1SCCOc1ccc(C(=O)[O-])cc1.[Na+] | 1 | 1 | – | 10 | 1 | 1 | 10 |
| Cn1c([N+](=O)[O-])cnc1SCCOc1ccc(C(=O)O)cc1 [listing 1 of 2 here] | – | – | inactive | – | – | – | – |
| Cn1ccnc1SCCCCC(=O)O | > 100 | > 100 | inactive | > 100 | > 100 | > 100 | > 100 |
| Cn1c([N+](=O)[O-])cnc1S(=O)(=O)CCC(=O)O | 100 (≈ 380 µM) | 100 (≈ 380 µM) | inactive | 100 (≈ 380 µM) | > 100 | 100 (≈ 380 µM) | > 100 |
| CCOC(=O)c1ccc(OCCCCSc2nccn2C)cc1 [listing 1 of 2 here] | > 100 | > 100 | – | > 100 | > 100 | > 100 | > 100 |
| Cn1c([N+](=O)[O-])cnc1[S+]([O-])CCCCCCCCCCC(=O)O (stereo unspecified) | 10 (≈ 27.8 µM) | 100 (≈ 278 µM) | inactive | 100 (≈ 278 µM) | > 100 | 100 (≈ 278 µM) | > 100 |
| Cn1c([N+](=O)[O-])cnc1[S+]([O-])CCC(=O)O (stereo unspecified) | 10 (≈ 40.4 µM) | 10 (≈ 40.4 µM) | inactive | 10 (≈ 40.4 µM) | 10 (≈ 40.4 µM) | > 100 | 100 (≈ 404 µM) |
| Cn1c([N+](=O)[O-])cnc1SCCCCCCCCCCCC(=O)O | 10 (≈ 28 µM) | 10 (≈ 28 µM) | inactive | 10 (≈ 28 µM) | 100 (≈ 280 µM) | > 100 | > 100 |
| COC(=O)CCCCCCCCCCSc1ncc([N+](=O)[O-])n1C | > 100 | > 100 | inactive | > 100 | > 100 | > 100 | > 100 |
| Cn1ccnc1SCCOc1ccc(C#N)cc1 [listing 1 of 2 here] | > 100 | > 100 | – | > 100 | > 100 | > 100 | > 100 |
| CCOC(=O)c1ccc(OCCCCCCCCCCSc2ncc([N+](=O)[O-])n2C)c([N+](=O)[O-])c1 | 10 (≈ 19.7 µM) | 10 (≈ 19.7 µM) | inactive | 10 (≈ 19.7 µM) | 10 (≈ 19.7 µM) | > 100 | > 100 |
| Cn1c([N+](=O)[O-])cnc1SCCCCCCOc1ccc(C(=O)O)cc1 | 1 (≈ 2.64 µM) | 1 (≈ 2.64 µM) | inactive | 1 (≈ 2.64 µM) | 1 (≈ 2.64 µM) | 0.1 (≈ 0.264 µM) | 10 (≈ 26.4 µM) |
| Br.Cn1ccnc1SCCOc1ccc(Br)cc1 | > 100 | > 100 | inactive | > 100 | 100 | 100 | > 100 |
| Cn1c([N+](=O)[O-])cnc1[S+]([O-])CCCCC(=O)O (stereo unspecified) | 100 (≈ 363 µM) | 100 (≈ 363 µM) | inactive | > 100 | 100 (≈ 363 µM) | 100 (≈ 363 µM) | > 100 |

| Structure (SMILES) | MIC (Trichomonas vaginalis) [µg/mL] | MIC (Pentatrichomonas hominis) [µg/mL] | Activity (Candida albicans) | MIC (Tritrichomonas foetus) [µg/mL] | MIC (Bacteroides fragilis) [µg/mL] | MIC (Neisseria gonorrhoeae) [µg/mL] | MIC (Clostridium perfringens) [µg/mL] |
| --- | --- | --- | --- | --- | --- | --- | --- |
| Cn1c([N+](=O)[O-])cnc1SCCCCCCCC(=O)O | 1 (≈ 3.32 µM) | 1 (≈ 3.32 µM) | inactive | 1 (≈ 3.32 µM) | 10 (≈ 33.2 µM) | 0.1 (≈ 0.332 µM) | 0.1 (≈ 0.332 µM) |
| Cc1ncc([N+](=O)[O-])n1CCO [METRONIDAZOLE] | 10 (≈ 58.4 µM) | 1 (≈ 5.84 µM) | inactive | 1 (≈ 5.84 µM) | 1 (≈ 5.84 µM) | > 100 | 10 (≈ 58.4 µM) |
| Cn1c([N+](=O)[O-])cnc1[S+]([O-])CCOc1ccc(C(=O)O)cc1 (stereo unspecified) | 100 (≈ 295 µM) | 100 (≈ 295 µM) | inactive | 100 (≈ 295 µM) | 100 (≈ 295 µM) | 100 (≈ 295 µM) | 100 (≈ 295 µM) |
| Cn1c([N+](=O)[O-])cnc1SCCCCCCC(=O)O | 1 (≈ 3.48 µM) | 1 (≈ 3.48 µM) | inactive | 10 (≈ 34.8 µM) | 1 (≈ 3.48 µM) | 0.1 (≈ 0.348 µM) | 1 (≈ 3.48 µM) |
| Cn1c([N+](=O)[O-])cnc1SCCOc1ccc([N+](=O)[O-])cc1 | 10 (≈ 30.8 µM) | 1 (≈ 3.08 µM) | inactive | 100 (≈ 308 µM) | 100 (≈ 308 µM) | > 100 | 100 (≈ 308 µM) |
| Br.CCOC(=O)c1ccc(OCCCCSc2nccn2C)cc1 | 100 | 100 | – | 100 | > 100 | > 100 | > 100 |
| COC(=O)CCCCCCCCCCS(=O)(=O)c1ncc([N+](=O)[O-])n1C | > 100 | > 100 | inactive | > 100 | > 100 | > 100 | > 100 |
| Br.Cn1ccnc1SCCCCCCCCCCC(=O)O | > 100 | > 100 | inactive | > 100 | > 100 | > 100 | > 100 |
| Cn1c([N+](=O)[O-])cnc1SCCCOc1ccc(C(=O)O)cc1 | 1 (≈ 2.96 µM) | 1 (≈ 2.96 µM) | inactive | 10 (≈ 29.6 µM) | 1 (≈ 2.96 µM) | 1 (≈ 2.96 µM) | 10 (≈ 29.6 µM) |
| Cn1c([N+](=O)[O-])cnc1S(=O)(=O)CCCCC(=O)O | 100 (≈ 343 µM) | 100 (≈ 343 µM) | inactive | > 100 | 100 (≈ 343 µM) | 100 (≈ 343 µM) | > 100 |
| Cn1ccnc1SCCOc1ccc(C#N)cc1 [listing 2 of 2 here] | – | – | inactive | – | – | – | – |
| Cn1c([N+](=O)[O-])cnc1SCCOc1ccc(C#N)cc1 | 1 (≈ 3.29 µM) | 1 (≈ 3.29 µM) | inactive | 1 (≈ 3.29 µM) | – | 100 (≈ 329 µM) | 100 (≈ 329 µM) |
| Br.Cn1ccnc1SCCOc1ccc(C#N)cc1 | > 100 | > 100 | – | > 100 | > 100 | > 100 | > 100 |
| Cn1c([N+](=O)[O-])cnc1SCCOc1ccc(C(=O)O)cc1 [listing 2 of 2 here] | 1 (≈ 3.09 µM) | 1 (≈ 3.09 µM) | – | 1 (≈ 3.09 µM) | 10 (≈ 30.9 µM) | 1 (≈ 3.09 µM) | 10 (≈ 30.9 µM) |
| CCOC(=O)c1ccc(OCCCCSc2nccn2C)cc1 [listing 2 of 2 here] | – | – | inactive | – | – | – | – |
